Measured values published in ChEMBL document CHEMBL3808290, “Discovery of Potent, Orally Bioavailable Inhibitors of Human Cytomegalovirus” (ACS Med Chem Lett, 2016).
≈ marks a conversion by molar mass, not a printed value.

How the values were obtained:
Human betaherpesvirus 5 [1] = test: Antiviral activity against HCMV AD169 infected in human MRC5 cells by CPE assay; format: functional, organism-based; conditions: Human betaherpesvirus 5, AD169, MRC5
In short: (§1)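 MRC-5 fibroblasts were infected with HCMV and inhibition was read as protection from virus-induced cytopathic effect. EC50 is the half-maximal effect concentration, averaged over at least duplicate experiments, each run in triplicate.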

[2] = Cytotoxicity against human MRC5 cells; format: cell-based
[3] = Half life of compound in human liver microsomes; format: ADME
Human betaherpesvirus 5 [4] = test: Antiviral activity against HCMV AD169 assessed as inhibition of viral infection in human MRC5 cells by RT-qPCR method; format: functional, organism-based; conditions: Human betaherpesvirus 5, AD169, MRC5
In short: (§2)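 Infected cells were treated with compound added at the same time as virus, so only a single cycle of viral replication is scored. Viral replication was read by RT-qPCR and EC50 was taken as the half-maximal effect concentration. Each value is at least the mean of duplicate experiments, each run in triplicate.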

[5] = Solubility of the compound at pH 6.8; format: physicochemical; conditions: buffer
Cytochrome P450 3A4 = Cytochrome P450 3A4 (Homo sapiens, UniProt P08684); test: Inhibition of CYP3A4 (unknown origin); format: ADME
Cytochrome P450 2C9 = Cytochrome P450 2C9 (Homo sapiens, UniProt P11712); test: Inhibition of CYP2C9 (unknown origin); format: ADME
Salmonella typhimurium = test: Genotoxicity in Salmonella typhimurium by Ames test; format: toxicity, organism-based; conditions: salmonella enterica subsp. enterica serovar typhimurium
Liver microsome = test: Metabolic stability in human liver microsomes assessed as compound hydrolysis in absence of NADPH
Cytochrome P450 2D6 = Cytochrome P450 2D6 (Homo sapiens, UniProt P10635); test: Inhibition of CYP2D6 (unknown origin); format: ADME
Cytochrome P450 2C8 = biological target: T1, Cytochrome P450 2C8 (Homo sapiens, UniProt P10632); test: Inhibition of CYP2C8 (unknown origin); format: ADME
T1 sequence (P10632 whole entry): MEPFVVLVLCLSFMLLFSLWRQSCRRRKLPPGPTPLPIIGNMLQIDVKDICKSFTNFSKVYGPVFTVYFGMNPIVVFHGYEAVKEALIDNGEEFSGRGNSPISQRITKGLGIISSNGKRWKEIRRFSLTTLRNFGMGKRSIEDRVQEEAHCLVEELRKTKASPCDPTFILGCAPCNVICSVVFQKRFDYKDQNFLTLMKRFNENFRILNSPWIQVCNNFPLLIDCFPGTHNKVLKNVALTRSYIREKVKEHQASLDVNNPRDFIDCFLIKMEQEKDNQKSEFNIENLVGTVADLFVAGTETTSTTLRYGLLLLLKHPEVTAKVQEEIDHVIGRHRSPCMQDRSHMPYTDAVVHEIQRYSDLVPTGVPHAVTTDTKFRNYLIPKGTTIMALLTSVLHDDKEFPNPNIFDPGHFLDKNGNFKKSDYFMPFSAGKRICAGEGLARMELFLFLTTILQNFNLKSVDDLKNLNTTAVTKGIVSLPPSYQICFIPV

Human betaherpesvirus 5 [6] = test: Antiviral activity against HCMV TB40 assessed as inhibition of viral infection in human MRC5 cells by RT-qPCR method; format: functional, organism-based; conditions: Human betaherpesvirus 5, TB40, MRC5; in short: as §2
Human betaherpesvirus 5 [7] = test: Antiviral activity against HCMV TR assessed as inhibition of viral infection in human MRC5 cells by RT-qPCR method; format: functional, organism-based; conditions: Human betaherpesvirus 5, TR; in short: as §2
Human betaherpesvirus 5 [8] = test: Antiviral activity against HCMV VR1814 assessed as inhibition of viral infection in human MRC5 cells by RT-qPCR method; format: functional, organism-based; conditions: Human betaherpesvirus 5, VR1814, MRC5; in short: as §2
Human betaherpesvirus 5 [9] = test: Antiviral activity against HCMV VR1814 assessed as inhibition of viral infection in human ARPE19 cells by RT-qPCR method; format: functional, organism-based; conditions: Human betaherpesvirus 5, VR1814, ARPE-19; in short: as §2
Human betaherpesvirus 5 [10] = test: Antiviral activity against HCMV VR1814 infected in human ARPE19 cells after 72 hrs by cell-to-cell spread assay; format: functional, organism-based; conditions: Human betaherpesvirus 5, VR1814, ARPE-19, 72 h
In short: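 ARPE-19 cells were infected and replication ran for 24 h. Medium and free virus were then removed, and Cytogam neutralizing antibody plus fresh medium were added. After 48 h, allowing one full replication cycle, compounds were added. After a further 72 h, infected nuclei were stained with fluorescent anti-IE1 antibody and clusters imaged. IC50 came from dose-response curves, averaging at least duplicate experiments run in triplicate.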

[11] = Half life of compound in rat; format: ADME, organism-based; conditions: in vivo
[12] = Volume of distribution at steady state in rat; format: ADME, organism-based; conditions: in vivo, read-out: Vdss
[13] = Oral bioavailability in rat; format: ADME, organism-based; conditions: in vivo
Human betaherpesvirus 5 [14] = test: Antiviral activity against HCMV TR infected in human MRC5 cells by CPE assay; format: functional, organism-based; conditions: Human betaherpesvirus 5, TR; in short: as §1
[15] = Apparent permeability across apical to basolateral side in human Caco2 cells; format: ADME, cell-based; conditions: Caco-2

Cytochrome P450 3A4, sequence (P08684 whole entry): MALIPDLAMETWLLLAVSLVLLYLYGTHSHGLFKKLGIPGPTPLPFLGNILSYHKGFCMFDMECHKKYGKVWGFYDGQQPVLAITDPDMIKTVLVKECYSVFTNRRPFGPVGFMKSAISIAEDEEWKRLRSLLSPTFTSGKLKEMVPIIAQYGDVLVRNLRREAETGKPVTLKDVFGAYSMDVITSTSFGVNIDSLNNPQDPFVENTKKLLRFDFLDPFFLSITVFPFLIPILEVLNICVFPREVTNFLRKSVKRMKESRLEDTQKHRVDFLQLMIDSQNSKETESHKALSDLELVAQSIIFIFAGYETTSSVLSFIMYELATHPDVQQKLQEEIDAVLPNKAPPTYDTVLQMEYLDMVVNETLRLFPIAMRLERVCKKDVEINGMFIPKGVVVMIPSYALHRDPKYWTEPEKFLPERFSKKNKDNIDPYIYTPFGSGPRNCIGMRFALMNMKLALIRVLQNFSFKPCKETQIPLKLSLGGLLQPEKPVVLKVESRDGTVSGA
Cytochrome P450 2C9, sequence (P11712 whole entry): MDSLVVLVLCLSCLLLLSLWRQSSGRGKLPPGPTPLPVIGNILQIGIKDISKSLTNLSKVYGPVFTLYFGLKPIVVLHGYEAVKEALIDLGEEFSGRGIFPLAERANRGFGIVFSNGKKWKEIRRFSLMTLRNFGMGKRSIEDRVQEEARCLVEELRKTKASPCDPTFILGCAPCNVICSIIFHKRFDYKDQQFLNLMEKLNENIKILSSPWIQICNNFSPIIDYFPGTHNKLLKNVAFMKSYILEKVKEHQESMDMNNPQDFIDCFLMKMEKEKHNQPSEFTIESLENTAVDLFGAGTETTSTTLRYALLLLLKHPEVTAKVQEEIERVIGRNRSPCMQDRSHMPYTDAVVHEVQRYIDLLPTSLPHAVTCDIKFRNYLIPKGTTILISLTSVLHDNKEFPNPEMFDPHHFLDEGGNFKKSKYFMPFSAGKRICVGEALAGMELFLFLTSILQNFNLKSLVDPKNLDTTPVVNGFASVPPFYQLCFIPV
Cytochrome P450 2D6, sequence (P10635 whole entry): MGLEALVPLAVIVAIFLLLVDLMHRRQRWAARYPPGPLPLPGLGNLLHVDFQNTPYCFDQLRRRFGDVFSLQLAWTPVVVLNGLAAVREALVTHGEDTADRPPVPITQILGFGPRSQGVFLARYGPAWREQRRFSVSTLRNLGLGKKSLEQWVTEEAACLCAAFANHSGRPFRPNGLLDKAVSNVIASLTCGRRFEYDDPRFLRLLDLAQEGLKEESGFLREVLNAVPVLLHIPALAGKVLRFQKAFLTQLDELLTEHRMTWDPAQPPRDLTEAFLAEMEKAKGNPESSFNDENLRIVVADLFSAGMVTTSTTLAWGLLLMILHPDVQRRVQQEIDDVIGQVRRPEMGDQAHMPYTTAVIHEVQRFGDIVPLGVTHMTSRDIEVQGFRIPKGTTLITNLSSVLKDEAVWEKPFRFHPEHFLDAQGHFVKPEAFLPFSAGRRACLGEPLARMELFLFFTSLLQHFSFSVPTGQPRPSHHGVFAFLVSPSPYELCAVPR

Row | SMILES | EC50 (Human betaherpesvirus 5 [1]) [µM] | CC50 [2] [µM] | half-life [3] [h] | EC50 (Human betaherpesvirus 5 [4]) [µM] | solubility [5] [µg/mL] | IC50 (Cytochrome P450 3A4) [µM] | IC50 (Cytochrome P450 2C9) [µM] | Activity (Salmonella typhimurium) | Stability (Liver microsome) | also measured
1 | O=C(Nc1ccc(/N=C(\S)Nc2cc(C(F)(F)F)cc(C(F)(F)F)c2)cc1)c1csnn1 | 0.25 | 36 | 1.83 |  |  |  |  |  |  | 
2 | CC(C)CC(O)(c1cccc(C(F)(F)F)c1)c1nc(-n2ccc(NC(=O)c3cscn3)cc2=O)c[nH]1 (stereo unspecified) |  |  | 0.267 | 0.028 | < 0.1 | > 30 | 0.15 |  |  | 
3 | O=C(Nc1ccc2nc(NCc3cc(C(F)(F)F)cc(C(F)(F)F)c3)sc2c1)c1cscn1 | 0.43 | > 57 |  |  |  |  |  | Toxic | Unstable | 
4 | O=C(Nc1ccc2nc(Cc3cc(C(F)(F)F)cc(C(F)(F)F)c3)[nH]c2c1)c1cscn1 | 2.3 | > 57 |  |  |  |  |  | Toxic | Stable | 
5 | CC(O)(c1cccc(C(F)(F)F)c1)c1nc(-n2ccc(NC(=O)c3cscn3)cc2=O)c[nH]1 (stereo unspecified) |  |  | > 2 | 0.54 | 76 (≈ 160 µM) | > 30 | 3 |  |  | IC50 (Cytochrome P450 2D6): 17 µM; IC50 (Cytochrome P450 2C8): 4.7 µM; EC50 (Human betaherpesvirus 5 [6]): 0.25 µM; EC50 (Human betaherpesvirus 5 [7]): 0.47 µM; EC50 (Human betaherpesvirus 5 [8]): 0.91 µM; EC50 (Human betaherpesvirus 5 [9]): 1.7 µM; EC50 (Human betaherpesvirus 5 [10]): 0.8 µM; half-life [11]: 1.9 h; Vd [12]: 2.5 L; bioavailability [13]: 72%
6 | O=C(Cc1ccc(NC(=O)c2cscn2)cn1)Nc1cc(C(F)(F)F)cc(C(F)(F)F)c1 | 0.54 | > 57 |  |  |  |  |  | Toxic | Stable | 
7 | CC(c1cccc(C(F)(F)F)c1)n1cnc(-n2ccc(NC(=O)c3cscn3)cc2=O)c1 (stereo unspecified) |  |  |  | 2.4 | < 0.1 |  | 2.1 |  |  | IC50 (Cytochrome P450 2C8): 1.7 µM
8 | COc1cccc(C(=O)Nc2ccc(NC(=O)c3ccco3)cc2)c1 | 4 | > 82 | 0.2 | 2.5 | 1.9 (≈ 5.65 µM) | > 30 |  |  |  | EC50 (Human betaherpesvirus 5 [14]): 8.2 µM; Papp A→B [15]: 11 ×10⁻⁶ cm/s; IC50 (Cytochrome P450 2D6): > 30 µM
9 | O=C(Nc1ccc(NC(=O)c2ccco2)cc1)c1cccnc1 | 38 | > 57 |  |  |  |  |  |  |  | 
10 | COc1cccc(C(=O)Nc2ccc(NC(=O)c3ccco3)cc2)c1F | 8 | > 57 |  |  |  |  |  |  |  | 
11 | O=C(Nc1ccc(-c2c[nH]c(-c3cc(C(F)(F)F)cc(C(F)(F)F)c3)n2)cc1)c1cscn1 | 0.13 | 7.8 |  |  |  |  |  | Toxic | Unstable | 
12 | COc1cccc(C(=O)Nc2ccc(NC(=O)c3cscn3)cc2)c1 | 0.64 | > 57 | 0.367 |  |  |  |  |  |  | 
13 | O=C(Cc1ccc(NC(=O)c2cscn2)cc1)Nc1cc(C(F)(F)F)cc(C(F)(F)F)c1 | 0.13 | 36 |  |  |  |  |  | Toxic | Unstable | 
14 | COc1cccc(C(=O)Nc2ccc(NC(=O)c3csnn3)cc2)c1 | 3 | > 57 | 0.567 |  |  |  |  |  |  | 
15 | Cc1ccc(C(C)(O)c2nc(-n3ccc(NC(=O)c4cscn4)cc3=O)c[nH]2)cc1 (stereo unspecified) |  |  | 1.2 | 1.9 | 16 (≈ 38 µM) | > 30 | 14 |  |  | IC50 (Cytochrome P450 2C8): 18 µM
16 | O=C(Cc1ccc(NC(=O)c2cscn2)nc1)Nc1cc(C(F)(F)F)cc(C(F)(F)F)c1 | 0.44 | > 57 |  |  |  |  |  | Toxic | Stable | 
17 | O=C(Nc1ccc(NC(=O)c2ccco2)cc1)c1cccc(Cl)c1 | 1.1 | > 57 | 0.233 |  |  |  |  |  |  | 
18 | O=C(Nc1ccc(NC(=O)c2ccco2)cc1)c1ccc(Cl)c(C(F)(F)F)c1 | 0.34 | > 57 | 0.233 |  |  |  |  |  |  | 
19 | O=C(Cc1cc(C(F)(F)F)cc(C(F)(F)F)c1)Nc1ccc(NC(=O)c2cscn2)cc1 | 0.22 | > 57 | 1.57 |  |  |  |  | Toxic | Unstable | 
20 | O=C(Cn1ccc(NC(=O)c2cscn2)cc1=O)Nc1cc(C(F)(F)F)cc(C(F)(F)F)c1 | 0.44 | 28 |  |  |  |  |  | Non-toxic | Stable | 
21 | O=C(Nc1ccn(-c2c[nH]c(C(O)c3cccc(C(F)(F)F)c3)n2)c(=O)c1)c1cscn1 (stereo unspecified) |  |  | > 2 | 0.47 |  | > 30 | 7.3 |  |  | IC50 (Cytochrome P450 2C8): 4.3 µM
22 | O=C(Nc1ccn(-c2cn(Cc3cccc(C(F)(F)F)c3)cn2)c(=O)c1)c1cscn1 |  |  | > 2 | > 5.8 | < 0.16 | 1.9 | 2.1 |  |  | 
23 | O=C(Cc1cc(C(F)(F)F)cc(C(F)(F)F)c1)Nc1ccc2nc(NC(=O)c3cscn3)sc2c1 | 0.25 | > 57 |  |  |  |  |  | Toxic | Stable | 
24 | CC(C)OC(c1cccc(C(F)(F)F)c1)c1nc(-n2ccc(NC(=O)c3cscn3)cc2=O)c[nH]1 (stereo unspecified) |  |  | > 2 | 0.11 | < 0.1 | > 30 | 1.4 |  |  | IC50 (Cytochrome P450 2C8): 0.18 µM
25 | COc1cccc(C(=O)Nc2ccc(NC(=O)c3cncnc3)cc2)c1 | > 57 | > 57 |  |  |  |  |  |  |  | 
26 | CC(c1cccc(C(F)(F)F)c1)c1nc(-n2ccc(NC(=O)c3cscn3)cc2=O)c[nH]1 (stereo unspecified) |  |  | > 2 | 0.15 | < 0.1 | > 30 | 0.031 |  |  | 
27 | COc1cccc(C(=O)Nc2ccc(NC(=O)c3cocn3)cc2)c1 | 4.4 | > 57 | 1.63 |  |  |  |  |  |  | 
28 | Cc1cccc(C(C)(O)c2nc(-n3ccc(NC(=O)c4cscn4)cc3=O)c[nH]2)c1 (stereo unspecified) |  |  |  | 3.6 | 63 (≈ 149 µM) | > 30 | 13 |  |  | IC50 (Cytochrome P450 2C8): 21 µM
